Reference: ChEMBL document CHEMBL1649306, “Arylimidamide DB766, a potential chemotherapeutic candidate for Chagas' disease treatment” (Antimicrob Agents Chemother, 2010)
The source made the active and inactive calls. The rule behind the calls is not given here.

How the values were obtained:
Trypanosoma cruzi [1] = assay: Antitrypanosomal activity against Trypanosoma cruzi Columbian bloodstream forms infected in C3H mouse assessed as decrease in parasite load at 50 mg/kg/day, po administered 5 days postinfection for 10 consecutive days measured after 41 days; assay type: functional, organism-based
Procedure, shortened: (§1)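 C3H/He mice infected i.p. with 10^3 or 5 × 10^3 Colombian strain bloodstream forms. Treated daily for 10 days with 0.1 ml i.p. or by gavage, reference drug given by gavage. Parasitemia measured by the Pizzi-Brener method; n ≥ 6 parasitemic mice per group.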

Trypanosoma cruzi [2] = assay: Antitrypanosomal activity against Trypanosoma cruzi Columbian bloodstream forms infected in C3H mouse assessed as decrease in parasite load at 100 mg/kg/day, ip administered 5 days postinfection for 10 consecutive days measured after 41days post infection; assay type: functional, organism-based; procedure, shortened: as §1

## CC(C)Oc1cc(NC(=N)c2ccccn2)ccc1-c1ccc(-c2ccc(NC(=N)c3ccccn3)cc2OC(C)C)o1
Trypanosoma cruzi [1]
  Activity: Active
Trypanosoma cruzi [2]
  Activity: Active
